Assay results as given in ChEMBL document CHEMBL1145955, “Synthesis, anti-HIV activity, and molecular mechanism of drug resistance of L-2',3'-didehydro-2',3'-dideoxy-2'-fluoro-4'-thionucleosides” (J Med Chem, 2003).
pEC50, pIC50: −log10 of the molar value. Values belong to the compound of their own block, whether it stands above or below them.

Assays:
CCRF-CEM = experiment: Evaluated in vitro for their potential toxic effects human CEM cells; format: functional, cell-based
Summary of the method: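 CEM T-lymphoblastoid cells in log phase, 2.5 × 10³ cells/well, were exposed to 10-fold serial drug dilutions for 4 days at 37 °C, 5% CO₂. Viability was read by MTT (overnight dye, 5 h solubilization, 570 nm). IC50 was determined by the median-effect method.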

Vero = experiment: Evaluated in vitro for their potential toxic effects against Vero cells; format: functional, cell-based; settings: Chlorocebus sabaeus
Summary of the method: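 Log-phase Vero cells were seeded at 5 × 10³ cells/well in 10-fold serial drug dilutions and incubated 3 days at 37 °C, 5% CO₂. MTT dye was added overnight, then solubilized for 5 h and read at 570 nm. IC50 was taken from median-effect concentration-response curves.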

[1] = Evaluated in vitro for their potential toxic effects on uninfected PHA-stimulated human PBM cells; format: functional, cell-based
Summary of the method: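 Uninfected PHA-stimulated PBM cells from healthy seronegative donors (Ficoll-Hypaque) were plated at 5 × 10⁴ cells/well with 10-fold serial drug dilutions for 5 days at 37 °C, 5% CO₂. The MTT readout was taken at 570 nm after overnight dye and 5 h solubilization. IC50 came from median-effect curves.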

[2] = test system: Human immunodeficiency virus 1; experiment: (§1) In vitro anti-HIV activity was determined in PBM cells infected with HIV-1; format: functional, organism-based; settings: Human immunodeficiency virus 1, PBMC
Summary of the method: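 PHA-stimulated (2-3 days) human PBM cells from healthy seronegative donors, infected in bulk for 1 h with HIV-1 LAI (100 TCID50/1 × 10⁷ cells in flasks or 200 TCID50/6 × 10⁵ cells/well). Infected cells went onto 10-fold serial compound dilutions in RPMI-1640 with 16% FBS, DEAE-dextran and IL-2, 5 days at 37 °C. Virion-pelleted supernatant RT activity was measured by poly(rA)·oligo(dT)/³H-TTP incorporation (37 °C, 2 h). EC50/EC90 came from median-effect curves.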

[3] = test system: Vero (Chlorocebus sabaeus); experiment: Evaluated in vitro for their potential toxic effects against Vero cells
[4] = test system: Human immunodeficiency virus 1; experiment: Antiviral activity was determined against lamivudine-resistant mutant M184V strain; format: functional
Summary of the method: (§2)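 Molecular clones HIV-1 xxBru (wild type) and HIV-1 M184Vpitt infected PHA-stimulated human PBM cells in bulk for 1 h. Cells were cultured with 10-fold serial compound dilutions, 5 days, 37 °C, 5% CO2. Read-out was supernatant RT activity with ³H-TTP incorporation. EC50 and EC90 were taken from concentration-response curves by the median effect method. Fold increase = EC90(M184V)/EC90(xxBru).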

[5] = Fold increase was determined from the ratio of EC90 (HIV-1M184V) / EC90 (HIV-1xxBRU); format: functional; summary of the method: as §2
[6] = test system: Human immunodeficiency virus 1; experiment: Antiviral activity was determined against WT (HIV-1xxBRU); format: functional
Summary of the method: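 Molecular infectious clone HIV-1 xxBru was used to infect PHA-stimulated human PBM cells in bulk for 1 h (100 TCID50/1 × 10⁷ cells or 200 TCID50/6 × 10⁵ cells/well). Cells were cultured 5 days at 37 °C with 10-fold serial compound dilutions. Readout was supernatant RT activity, with ³H-TTP incorporation on poly(rA)·oligo(dT). EC50 was derived by the median-effect method.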

[7] = as §1; settings: Homo sapiens, PBMC

pEC50 [2]: 4.36
SMILES: Nc1nc(O)c2ncn([C@H]3S[C@@H](CO)C=C3F)c2n1
pIC50 (CCRF-CEM): 4.38
pIC50 (Vero): 4.18
pIC50 [1]: < 4.00

pEC50 [2]: 4.81
SMILES: OC[C@H]1C=C(F)[C@@H](n2cnc3c(O)ncnc32)S1
pIC50 (CCRF-CEM): < 4.00
pIC50 (Vero): < 4.00
pIC50 [1]: < 4.00

SMILES: Nc1ccn([C@H]2S[C@@H](CO)C=C2F)c(=O)n1
pIC50 [3]: < 4.00
pIC50 (CCRF-CEM): < 4.00
EC90 [4]: > 100 µM
FI [5]: > 100
EC90 [6]: 1.4 µM
pIC50 [1]: < 4.00
pEC50 [2]: 6.92

pEC50 [2]: < 4.00
SMILES: Cc1cn([C@H]2S[C@@H](CO)C=C2F)c(=O)[nH]c1=O
pIC50 (CCRF-CEM): < 4.00
pIC50 (Vero): < 4.00
pIC50 [1]: < 4.00

pEC50 [2]: 6.82
SMILES: Nc1nc(=O)n([C@H]2S[C@@H](CO)C=C2F)cc1F
pIC50 (CCRF-CEM): < 4.00
pIC50 (Vero): < 4.00
pIC50 [1]: < 4.00

SMILES: Cc1cn([C@H]2C[C@H](N=[N+]=[N-])[C@@H](CO)O2)c(=O)[nH]c1=O [ZIDOVUDINE]
pEC50 [7]: 8.40
pIC50 (CCRF-CEM): 4.54
pIC50 (Vero): 4.84
pIC50 [1]: < 4.00

pEC50 [2]: < 4.00
SMILES: O=c1ccn([C@H]2S[C@@H](CO)C=C2F)c(=O)[nH]1
pIC50 (CCRF-CEM): < 4.00
pIC50 (Vero): < 4.00
pIC50 [1]: < 4.00

pEC50 [2]: 5.77
SMILES: Nc1ncnc2c1ncn2[C@H]1S[C@@H](CO)C=C1F
pIC50 (CCRF-CEM): < 4.00
pIC50 (Vero): < 4.00
pIC50 [1]: < 4.00
